Results published in ChEMBL document CHEMBL1949569, “Galactolipids from Bauhinia racemosa as a new class of antifilarial agents against human lymphatic filarial parasite, Brugia malayi” (Eur J Med Chem, 2012).
≈ marks a conversion by molar mass, not a printed value. Calls of active or inactive are those of the source. The rule behind the calls is not given here.

How the values were obtained:
Brugia malayi [1] = assay: Antifilarial activity against microfilariae Brugia malayi after 48 hrs by MTT assay; type: functional, organism-based; details: for IC50: read-out: IC50
Brugia malayi [2] = assay: Antifilarial activity against microfilariae Brugia malayi assessed as inhibition of motility at 15.6 ug/ml incubated for 48 hrs followed by washout measured after 1 hr in the absence of drug by microscopic analysis; type: functional
How it was run: (§1)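 Microfilariae came from jird peritoneal fluid passed through a 5.0 µm membrane filter. Twenty live mf per well in 200 µL medium, in duplicate, were given two-fold dilutions from 31.25 µg/mL. Incubation matched the adult worms (48 h, 37 °C, CO2). Motility was scored and reported as % reduction vs untreated control.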

[3] = Cytotoxicity against african green monkey Vero cells after 72 hrs by resazurin dye-based fluorimetric analysis; type: cell-based; details: chlorocebus sabaeus, Vero cells
How it was run: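 Vero cells were seeded at 10,000 per well and left overnight at 37 °C in CO2. Samples were tested in triplicate from a 300 µg/mL top concentration in 3:1 serial dilutions, with drug-free and cell-free controls. Resazurin was added after 72 h drug exposure for 2–4 h, then read at ex 536/em 588 nm. CC50 was taken from fluorescence vs concentration.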

Brugia malayi [4] = assay: Antifilarial activity against adult Brugia malayi assessed as inhibition of motility at 3.9 ug/ml incubated for 48 hrs followed by washout measured after 1 hr in the absence of drug by microscopic analysis; type: functional
How it was run: (§2)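 Single fully motile female worms from jird peritoneal cavity were exposed in duplicate wells (1000 µL RPMI 1640, antibiotics, 10% FBS) to two-fold dilutions from 31.25 µg/mL, 48 h, 37 °C, CO2. Worms were moved to drug-free medium and motility was read microscopically 1 h later. Result is % motility reduction vs untreated control.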

Brugia malayi [5] = assay: Antifilarial activity against adult Brugia malayi assessed as inhibition of motility at 15.6 ug/ml incubated for 48 hrs followed by washout measured after 1 hr in the absence of drug by microscopic analysis; type: functional; how it was run: as §2
Brugia malayi [6] = assay: Antifilarial activity against adult Brugia malayi after 48 hrs by MTT assay; type: functional, organism-based
How it was run: (§3)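 Adult female worms were recovered from jird peritoneal cavity 120–150 days after i.p. L3 inoculation. One worm per well sat in 1000 µL RPMI 1640 with antibiotics and 10% FBS, in duplicate, 48 h at 37 °C in CO2. After motility scoring, worms went through the MTT reduction assay. Result is % inhibition of MTT reduction vs untreated control.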

Brugia malayi [7] = assay: Antifilarial activity against adult Brugia malayi assessed as inhibition of motility at 31.25 ug/ml incubated for 48 hrs followed by washout measured after 1 hr in the absence of drug by microscopic analysis; type: functional; how it was run: as §2
Brugia malayi [8] = assay: Antifilarial activity against adult Brugia malayi infected in jird assessed as worm mortality at 50 mg/kg, ip administered for 5 consecutive days measured on day 51; type: functional; details: route intraperitoneal
How it was run: (§4)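 Jirds carrying intraperitoneally transplanted adult B. malayi (sub-periodic strain), 5 animals per group, dosed daily for 5 days. Killed on day 51 after a 50-day observation period. Worms recovered from the peritoneal cavity and scored microscopically for motility, death or encapsulation, giving % adulticidal activity over untreated control, mean ± SE. Live females teased in PBS pH 7.2 to score uterine-content abnormalities as sterilization.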

Brugia malayi [9] = assay: Antifilarial activity against adult Brugia malayi infected in jird assessed as sterilized female worm at 50 mg/kg, ip administered for 5 consecutive days measured on day 51; type: functional; details: route intraperitoneal
How it was run: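 In the i.p.-transplanted adult B. malayi jird model, 50 mg/kg was given i.p. for 5 consecutive days, 5 animals per group. Necropsy on day 51 recovered peritoneal worms. Live females were teased in PBS pH 7.2 and uterine oocytes, eggs and mf checked microscopically for abnormality or death. Result is % sterilized females.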

Brugia malayi [10] = assay: Antifilarial activity against adult Brugia malayi at 3.9 ug/ml by MTT assay relative to control; type: functional; how it was run: as §3
Brugia malayi [11] = assay: Antifilarial activity against microfilariae Brugia malayi assessed as inhibition of motility at 7.8 ug/ml incubated for 48 hrs followed by washout measured after 1 hr in the absence of drug by microscopic analysis; type: functional; how it was run: as §1
Brugia malayi [12] = assay: Antifilarial activity against adult Brugia malayi at 31.25 ug/ml by MTT assay relative to control; type: functional; how it was run: as §3
[13] = Selectivity ratio of CC50 for african green monkey Vero cells to IC50 for microfilariae Brugia malayi; type: ADME, cell-based; details: Vero cells, read-out: Ratio CC50/IC50
How it was run: (§5)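 SI = CC50 (Vero, resazurin assay) / IC50. IC50 came from % motility inhibition of adult female worms or mf over two-fold dilutions from MIC down to 0.3 µg/mL. It was derived from a concentration vs % motility-inhibition plot.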

Brugia malayi [14] = assay: Antifilarial activity against microfilariae Brugia malayi assessed as inhibition of motility at 31.25 ug/ml incubated for 48 hrs followed by washout measured after 1 hr in the absence of drug by microscopic analysis; type: functional; how it was run: as §1
Brugia malayi [15] = assay: Antifilarial activity against adult Brugia malayi assessed as inhibition of motility at 7.8 ug/ml incubated for 48 hrs followed by washout measured after 1 hr in the absence of drug by microscopic analysis; type: functional; how it was run: as §2
Brugia malayi [16] = assay: Antifilarial activity against adult Brugia malayi at 7.8 ug/ml by MTT assay relative to control; type: functional; how it was run: as §3
Brugia malayi [17] = assay: Antifilarial activity against adult Brugia malayi at 15.6 ug/ml by MTT assay relative to control; type: functional; how it was run: as §3
Brugia malayi [18] = assay: Antifilarial activity against microfilariae Brugia malayi assessed as inhibition of motility at 3.9 ug/ml incubated for 48 hrs followed by washout measured after 1 hr in the absence of drug by microscopic analysis; type: functional; how it was run: as §1
Brugia malayi [19] = assay: Antifilarial activity against adult Brugia malayi infected in jird assessed as sterilized female worm at 100 mg/kg, sc administered for 5 consecutive days measured on day 51; type: functional; details: route subcutaneous
How it was run: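 Jirds carrying i.p.-transplanted adult B. malayi got 100 mg/kg s.c. daily for 5 days, 5 animals per group. They were euthanized on day 51 and worms recovered from the peritoneal cavity. Live females were teased in PBS pH 7.2 and uterine contents examined microscopically. Any abnormal or dead oocytes, eggs or mf counted as sterilized, reported as % sterile females.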

Brugia malayi [20] = assay: Antifilarial activity against adult Brugia malayi infected in jird assessed as worm mortality at 100 mg/kg, sc administered for 5 consecutive days measured on day 51; type: functional; details: route subcutaneous; how it was run: as §4
Brugia malayi [21] = assay: Antifilarial activity against microfilariae Brugia malayi assessed as inhibition of motility at 1.9 ug/ml incubated for 48 hrs followed by washout measured after 1 hr in the absence of drug by microscopic analysis; type: functional; how it was run: as §1
Brugia malayi [22] = assay: Antifilarial activity against adult Brugia malayi assessed as inhibition of motility at 1.9 ug/ml incubated for 48 hrs followed by washout measured after 1 hr in the absence of drug by microscopic analysis; type: functional; how it was run: as §2
[23] = Selectivity ratio of CC50 for african green monkey Vero cells to IC50 for adult Brugia malayi; type: ADME, cell-based; details: Vero cells, read-out: Ratio CC50/IC50; how it was run: as §5
Brugia malayi [24] = assay: Antifilarial activity against adult Brugia malayi at 1.9 ug/ml by MTT assay relative to control; type: functional; how it was run: as §3

Compound | MIC (Brugia malayi [1]) | inhibition at 15.6 µg/mL (Brugia malayi [2]) [%] | CC50 at 72 h [3] [µg/mL] | MIC (Brugia malayi [6]) | inhibition at 31.25 µg/mL (Brugia malayi [7]) [%] | Activity (Brugia malayi [8]) [%] | MIC (Brugia malayi [1]; Brugia malayi, 48 h) [µg/mL] | IC50 (Brugia malayi [1]; Brugia malayi, 48 h) [µg/mL] | Activity (Brugia malayi [9]) [%] | inhibition at 3.9 µg/mL (Brugia malayi [10]) [%] | inhibition at 7.8 µg/mL (Brugia malayi [11]) [%] | inhibition at 31.25 µg/mL (Brugia malayi [12]) [%] | selectivity ratio [13] | inhibition at 31.25 µg/mL (Brugia malayi [14]) [%] | inhibition at 7.8 µg/mL (Brugia malayi [16]) [%] | inhibition at 15.6 µg/mL (Brugia malayi [17]) [%] | inhibition at 3.9 µg/mL (Brugia malayi [18]) [%] | further results
IVERMECTIN | 125 µg/mL |  |  |  |  |  |  |  |  |  |  |  |  |  |  |  |  | 
CCCCCCCC/C=C\CCCCCCCC(=O)OC[C@H](CO[C@@H]1O[C@H](CO[C@H]2O[C@H](CO)[C@H](O)[C@H](O)[C@H]2O)[C@H](O)[C@H](O)[C@H]1O)OC(=O)CCCCCCCCCCCCCCC |  | 99 | > 100 | inactive | 50 | -54.15 | 31.2 (≈ 34 µM) | 1.05 (≈ 1.14 µM) | 0 | 0 | 90 | 24.6 | > 95.2 | 100 | 0 | 0 | 80 | inhibition (Brugia malayi [4]): inactive; inhibition (Brugia malayi [5]): inactive; inhibition (Brugia malayi [15]): inactive
O=C(O)c1ccc(O)c(O)c1 [PROTOCATECHUIC ACID] |  |  |  |  | 50 |  |  |  |  |  |  | 20.6 |  | 60 |  |  |  | 
CCN(CC)C(=O)N1CCN(C)CC1 [DIETHYLCARBAMAZINE] | inactive |  |  | inactive |  |  |  |  |  |  |  |  |  |  |  |  |  | Activity (Brugia malayi [19]): 0%; Activity (Brugia malayi [20]): -30.5%
CC/C=C\C/C=C\C/C=C\CCCCCCCC(=O)OC[C@H](CO[C@@H]1O[C@H](CO[C@H]2O[C@H](CO)[C@H](O)[C@H](O)[C@H]2O)[C@H](O)[C@H](O)[C@H]1O)OC(=O)CCCCCCC/C=C\C/C=C\C/C=C\CC |  | 100 | > 100 | 3.9 µg/mL (≈ 4.16 µM) | 100 | -58.3 | 15.6 (≈ 16.6 µM) | 1.61 (≈ 1.71 µM) | 0 | 52.1 | 99 | 82.9 | > 62.2 | 100 | 61.8 | 75 | 95 | inhibition at 3.9 µg/mL (Brugia malayi [4]): 100%; inhibition at 15.6 µg/mL (Brugia malayi [5]): 100%; IC50 (Brugia malayi [6]): 1.25 µg/mL (≈ 1.33 µM); inhibition at 1.9 µg/mL (Brugia malayi [21]): 60%; inhibition at 1.9 µg/mL (Brugia malayi [22]): 90%; inhibition at 7.8 µg/mL (Brugia malayi [15]): 100%; selectivity ratio [23]: > 80; inhibition at 1.9 µg/mL (Brugia malayi [24]): 43.6%
